Laboratory results as given in ChEMBL document CHEMBL5303300, “EUbOPEN Chemogenomics Library - Multiplex” (2023).
Several values for one entry are separate records, joined by “and”; a condition that tells them apart may be missing. Equal values may be shown once.

Assays:
Format in all cases: toxicity, cell-based
HEK-293T = test: Multiplex assay against HEK293T; conditions: human, number of replicates 2
Procedure, shortened: (§1)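 Cells were classed with CellPathfinder machine-learning gating, first as Hoechst high-intensity objects or normal cells, then (normal cells) as healthy, pyknosed or fragmented nuclei, and finally (pyknosed cells) as mitotic or apoptotic. Staining of live cells at seeding used Hoechst33342, BioTracker Green Microtubule Cytoskeleton Dye, MitoTracker Red and Annexin V Alexa Fluor 680, with imaging on a CQ1 microscope at 37°C and 5% CO2 after compound addition. Tubulin, mitochondrial-mass and membrane-permeability phenotypes are per cents of healthy-nucleus cells.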

U2OS = test: Multiplex assay against U2OS; conditions: human, number of replicates 2; procedure, shortened: as §1
Fibroblast = test: Multiplex assay against human fibroblast; conditions: number of replicates 2; procedure, shortened: as §1
[1] = 12 h, 1 µM, compound concentration 1 uM
[2] = 12 h, 10 µM, compound concentration 10 uM
[3] = 24 h, 1 µM, compound concentration 1 uM
[4] = 24 h, 10 µM, compound concentration 10 uM
[5] = 48 h, 1 µM, compound concentration 1 uM
[6] = 48 h, 10 µM, compound concentration 10 uM

## Cn1c(Nc2c(Cl)cccc2Cl)nc2ccc3nc[nH]c(=O)c3c21
HEK-293T; [1]
  Population Apoptotic (%): 65% and 53%
  Population Fragmented Nuclei (%): 4% and 5%
  Population Healthy Nuclei (%): 77% and 80%
  Population Hoechst High Intensity Objects (%): 16% and 8%
  Population Membrane Permeable-Phenotype (%): 5% and 2%
  Population Mitochondria Different-Phenotype (%): 17% and 11%
  Population Mitotic Cells (%): 34% and 46%
  Population Normal (%): 84% and 91%
  Population Pyknosed Nuclei (%): 18% and 14%
  Population Tubulin-Different-Phenotype (%): 41% and 37%
  Total Cell Count: 450 and 596
HEK-293T; [2]
  Population Apoptotic (%): 29% and 35%
  Population Fragmented Nuclei (%): 1%
  Population Healthy Nuclei (%): 81% and 86%
  Population Hoechst High Intensity Objects (%): 4% and 5%
  Population Membrane Permeable-Phenotype (%): 1% and 2%
  Population Mitochondria Different-Phenotype (%): 17% and 12%
  Population Mitotic Cells (%): 70% and 64%
  Population Normal (%): 95% and 94%
  Population Pyknosed Nuclei (%): 16% and 11%
  Population Tubulin-Different-Phenotype (%): 40% and 36%
  Total Cell Count: 676 and 839
HEK-293T; [3]
  Population Apoptotic (%): 72% and 39%
  Population Fragmented Nuclei (%): 7% and 10%
  Population Healthy Nuclei (%): 78% and 79%
  Population Hoechst High Intensity Objects (%): 10% and 7%
  Population Membrane Permeable-Phenotype (%): 2%
  Population Mitochondria Different-Phenotype (%): 6% and 1%
  Population Mitotic Cells (%): 27% and 60%
  Population Normal (%): 89% and 92%
  Population Pyknosed Nuclei (%): 14% and 10%
  Population Tubulin-Different-Phenotype (%): 24% and 13%
  Total Cell Count: 675 and 1010
HEK-293T; [4]
  Population Apoptotic (%): 21% and 17%
  Population Fragmented Nuclei (%): 2%
  Population Healthy Nuclei (%): 85% and 81%
  Population Hoechst High Intensity Objects (%): 3%
  Population Membrane Permeable-Phenotype (%): 2%
  Population Mitochondria Different-Phenotype (%): 4% and 3%
  Population Mitotic Cells (%): 78% and 82%
  Population Normal (%): 96%
  Population Pyknosed Nuclei (%): 12% and 15%
  Population Tubulin-Different-Phenotype (%): 16% and 18%
  Total Cell Count: 1151 and 1278
HEK-293T; [5]
  Population Apoptotic (%): 36% and 15%
  Population Fragmented Nuclei (%): 12% and 15%
  Population Healthy Nuclei (%): 81% and 80%
  Population Hoechst High Intensity Objects (%): 10% and 8%
  Population Membrane Permeable-Phenotype (%): 2% and 3%
  Population Mitochondria Different-Phenotype (%): 1% and 0%
  Population Mitotic Cells (%): 63% and 84%
  Population Normal (%): 89% and 91%
  Population Pyknosed Nuclei (%): 5% and 4%
  Population Tubulin-Different-Phenotype (%): 4% and 5%
  Total Cell Count: 1439 and 2070
HEK-293T; [6]
  Population Apoptotic (%): 19% and 27%
  Population Fragmented Nuclei (%): 4%
  Population Healthy Nuclei (%): 79% and 76%
  Population Hoechst High Intensity Objects (%): 3%
  Population Membrane Permeable-Phenotype (%): 4%
  Population Mitochondria Different-Phenotype (%): 3%
  Population Mitotic Cells (%): 80% and 72%
  Population Normal (%): 96%
  Population Pyknosed Nuclei (%): 16% and 18%
  Population Tubulin-Different-Phenotype (%): 16% and 24%
  Total Cell Count: 1576 and 1527
U2OS; [1]
  Population Apoptotic (%): 40% and 66%
  Population Healthy Nuclei (%): 64% and 87%
  Population Hoechst High Intensity Objects (%): 0%
  Population Membrane Permeable-Phenotype (%): 0% and 1%
  Population Mitochondria Different-Phenotype (%): 0%
  Population Mitotic Cells (%): 60% and 33%
  Population Normal (%): 100%
  Population Pyknosed Nuclei (%): 10% and 7%
  Population Tubulin-Different-Phenotype (%): 100% and 96%
U2OS; [2]
  Population Apoptotic (%): 66% and 52%
  Population Healthy Nuclei (%): 59% and 84%
  Population Hoechst High Intensity Objects (%): 0%
  Population Membrane Permeable-Phenotype (%): 0% and 1%
  Population Mitochondria Different-Phenotype (%): 0% and 1%
  Population Mitotic Cells (%): 33% and 47%
  Population Normal (%): 100% and 99%
  Population Pyknosed Nuclei (%): 11% and 10%
  Population Tubulin-Different-Phenotype (%): 56% and 81%
U2OS; [3]
  Population Apoptotic (%): 50% and 53%
  Population Healthy Nuclei (%): 62% and 87%
  Population Hoechst High Intensity Objects (%): 0%
  Population Membrane Permeable-Phenotype (%): 0% and 2%
  Population Mitochondria Different-Phenotype (%): 2% and 0%
  Population Mitotic Cells (%): 50% and 46%
  Population Normal (%): 100%
  Population Pyknosed Nuclei (%): 10% and 8%
  Population Tubulin-Different-Phenotype (%): 100% and 95%
U2OS; [4]
  Population Apoptotic (%): 75% and 45%
  Population Healthy Nuclei (%): 55% and 78%
  Population Hoechst High Intensity Objects (%): 1% and 0%
  Population Membrane Permeable-Phenotype (%): 2%
  Population Mitochondria Different-Phenotype (%): 0%
  Population Mitotic Cells (%): 25% and 54%
  Population Normal (%): 98% and 100%
  Population Pyknosed Nuclei (%): 11% and 13%
  Population Tubulin-Different-Phenotype (%): 68% and 77%
U2OS; [5]
  Population Apoptotic (%): 56% and 75%
  Population Healthy Nuclei (%): 58% and 89%
  Population Hoechst High Intensity Objects (%): 0%
  Population Membrane Permeable-Phenotype (%): 0% and 1%
  Population Mitochondria Different-Phenotype (%): 0%
  Population Mitotic Cells (%): 43% and 25%
  Population Normal (%): 100% and 99%
  Population Pyknosed Nuclei (%): 20% and 7%
  Population Tubulin-Different-Phenotype (%): 100% and 97%
U2OS; [6]
  Population Apoptotic (%): 75% and 67%
  Population Healthy Nuclei (%): 21% and 58%
  Population Hoechst High Intensity Objects (%): 1% and 0%
  Population Membrane Permeable-Phenotype (%): 5% and 10%
  Population Mitochondria Different-Phenotype (%): 5% and 2%
  Population Mitotic Cells (%): 24% and 32%
  Population Normal (%): 98% and 99%
  Population Pyknosed Nuclei (%): 34% and 28%
  Population Tubulin-Different-Phenotype (%): 61% and 74%
Fibroblast; [1]
  Population Apoptotic (%): 43% and 47%
  Population Fragmented Nuclei (%): 10% and 5%
  Population Healthy Nuclei (%): 56% and 67%
  Population Hoechst High Intensity Objects (%): 0%
  Population Membrane Permeable-Phenotype (%): 10% and 6%
  Population Mitochondria Different-Phenotype (%): 1% and 2%
  Population Mitotic Cells (%): 56% and 52%
  Population Normal (%): 100%
  Population Pyknosed Nuclei (%): 32% and 26%
  Population Tubulin-Different-Phenotype (%): 11% and 14%
  Total Cell Count: 169 and 189
Fibroblast; [2]
  Population Apoptotic (%): 40% and 37%
  Population Fragmented Nuclei (%): 8% and 17%
  Population Healthy Nuclei (%): 62% and 69%
  Population Hoechst High Intensity Objects (%): 0%
  Population Membrane Permeable-Phenotype (%): 10% and 5%
  Population Mitochondria Different-Phenotype (%): 4% and 3%
  Population Mitotic Cells (%): 59% and 62%
  Population Normal (%): 100%
  Population Pyknosed Nuclei (%): 28% and 12%
  Population Tubulin-Different-Phenotype (%): 18% and 23%
  Total Cell Count: 156 and 195
Fibroblast; [3]
  Population Apoptotic (%): 53% and 47%
  Population Fragmented Nuclei (%): 8% and 10%
  Population Healthy Nuclei (%): 54% and 57%
  Population Hoechst High Intensity Objects (%): 0%
  Population Membrane Permeable-Phenotype (%): 12% and 11%
  Population Mitochondria Different-Phenotype (%): 1% and 3%
  Population Mitotic Cells (%): 46% and 52%
  Population Normal (%): 100%
  Population Pyknosed Nuclei (%): 36% and 32%
  Population Tubulin-Different-Phenotype (%): 10% and 18%
  Total Cell Count: 152 and 202
Fibroblast; [4]
  Population Apoptotic (%): 43% and 41%
  Population Fragmented Nuclei (%): 16% and 14%
  Population Healthy Nuclei (%): 54% and 72%
  Population Hoechst High Intensity Objects (%): 0%
  Population Membrane Permeable-Phenotype (%): 9% and 6%
  Population Mitochondria Different-Phenotype (%): 3% and 1%
  Population Mitotic Cells (%): 56% and 58%
  Population Normal (%): 100%
  Population Pyknosed Nuclei (%): 28% and 13%
  Population Tubulin-Different-Phenotype (%): 19% and 11%
  Total Cell Count: 152 and 183
Fibroblast; [5]
  Population Apoptotic (%): 59% and 61%
  Population Fragmented Nuclei (%): 15% and 14%
  Population Healthy Nuclei (%): 55% and 62%
  Population Hoechst High Intensity Objects (%): 2% and 0%
  Population Membrane Permeable-Phenotype (%): 17% and 10%
  Population Mitochondria Different-Phenotype (%): 2%
  Population Mitotic Cells (%): 40% and 38%
  Population Normal (%): 97% and 100%
  Population Pyknosed Nuclei (%): 29% and 23%
  Population Tubulin-Different-Phenotype (%): 17% and 13%
  Total Cell Count: 128 and 187
Fibroblast; [6]
  Population Apoptotic (%): 94% and 87%
  Population Fragmented Nuclei (%): 18%
  Population Healthy Nuclei (%): 26% and 35%
  Population Hoechst High Intensity Objects (%): 0%
  Population Mitochondria Different-Phenotype (%): 0%
  Population Mitotic Cells (%): 5% and 12%
  Population Normal (%): 100%
  Population Pyknosed Nuclei (%): 54% and 46%
  Population Tubulin-Different-Phenotype (%): 37% and 16%
  Total Cell Count: 131 and 170
